Reference: ChEMBL document CHEMBL1151960, “(Nitrooxyacyloxy)methyl esters of aspirin as novel nitric oxide releasing aspirins” (J Med Chem, 2009)

Columns and labels:
[1] = tested on: Aorta; test: Vasodilatory activity in Wistar rat endothelium-denuded thoracic aortic ring assessed as inhibition of phenylephrine-induced contraction preincubated for […] in presence of 1 uM 1H-[1,2,4]oxadiazolo[4,3-a]quinoxalin-1-one; format: functional, tissue-based
Method in brief: (§1)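 Endothelium-denuded rat aorta strips are precontracted with phenylephrine. At the plateau, cumulative concentrations of test agent in DMSO are added. Relaxation is recorded isometrically and reported as EC50 ± SEM (μM). In a separate series, 1 μM ODQ is added 5 min before contraction, giving at least 30 min of preincubation before the vasodilator. At least five experiments.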

[2] = tested on: Aorta; test: Vasodilatory activity in Wistar rat endothelium-denuded thoracic aortic ring assessed as inhibition of phenylephrine-induced contraction […]; format: functional, tissue-based; method in brief: as §1
[3] = Antiaggregatory activity in human platelet rich plasma assessed as inhibition of collagen-induced platelet aggregation at 300 uM preincubated 10 mins before collagen challenge; format: functional
Method in brief: (§2)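 Platelet-rich plasma from citrated blood spun at 210g for 20 min. Compound in 0.5% DMSO vehicle preincubated 10 min, then submaximal collagen (0.8–1.5 μg/mL). Light-transmission aggregometry with stirring at 1000 rpm, 37 °C, recorded for 10 min. Read-out is % inhibition versus vehicle control; IC50 by nonlinear regression, else % inhibition at 300 μM top concentration. At least five experiments.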

[4] = tested on: Platelet; test: (§3) Antiaggregatory activity in human platelet rich plasma assessed as inhibition of collagen-induced platelet aggregation preincubated 10 mins before collagen challenge; format: functional; method in brief: as §2
[5] = Metabolic stability in human serum assessed as half life at 250 uM by RP-HPLC analysis; format: ADME, cell-free
[6] = tested on: Serum; test: Metabolic stability in human serum assessed as maximal amount of aspirin released at 250 uM by RP-HPLC analysis; format: ADME, cell-free
[7] = Chemical stability in acidic medium at pH 1 assessed as unchanged drug level at 0.5 mM after 3 hrs by RP-HPLC analysis; format: physicochemical; settings: read-out: Stability
Method in brief: (§4)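 A 0.5 mM acetonitrile solution (2 mL) is diluted to 10 mL with HCl (pH 1.0) or 50 mM phosphate buffer (pH 7.4) and held at 37 ± 0.5 °C. Aliquots are taken over time for RP-HPLC (C18 column, acetonitrile/water gradient with 0.1% TFA). Performed in triplicate.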

[8] = Chemical stability in phosphate buffer at pH 7.4 assessed as unchanged drug level at 0.5 mM after 3 hrs by RP-HPLC analysis; format: physicochemical; settings: read-out: Stability; method in brief: as §4
[9] = tested on: Aorta; test: Vasodilatory activity in Wistar rat endothelium-denuded thoracic aortic ring assessed as inhibition of phenylephrine-induced contraction at 30 uM preincubated for 30 mins before phenylephrine addition in presence of 1 uM 1H-[1,2,4]oxadiazolo[4,3-a]quinoxalin-1-one; format: functional; set-up: scale not given: the % may be the effect or the level left
[10] = as §3; format: functional; method in brief: as §2
[11] = tested on: Aorta; test: Vasodilatory activity in Wistar rat endothelium-denuded thoracic aortic ring assessed as inhibition of phenylephrine-induced contraction at 100 uM preincubated for 30 mins before phenylephrine addition in presence of 1 uM 1H-[1,2,4]oxadiazolo[4,3-a]quinoxalin-1-one; format: functional; set-up: scale not given: the % may be the effect or the level left

Row | SMILES | EC50 [1] [µM] | Activity [2] | EC50 [2] [µM] | inhibition at 300 µM [3] [%] | Activity [4] | half-life at 250 µM [5] [min] | Activity [6] [%] | remaining at 3 h, 500 µM [7] [%] | remaining at 3 h, 500 µM [8] [%] | Activity [9] [%] | IC50 [10] [µM] | Activity [11] [%]
1 | O=C(O)c1ccc(SCC(CO[N+](=O)[O-])O[N+](=O)[O-])cc1 (stereo not drawn) | 56 | Dose-dependent effect | 0.27 |  |  |  |  |  |  |  |  | 
2 | CC(=O)Oc1ccccc1C(=O)OCOC(=O)CCCC(CO[N+](=O)[O-])O[N+](=O)[O-] (stereo not drawn) |  | Dose-dependent effect | 0.39 | 8.6 | Dose-dependent effect | < 1 | 10.6 | 99 | 99 | <50 |  | 
3 | CC(=O)Oc1ccccc1C(=O)OCOC(=O)c1cccc(OCCCO[N+](=O)[O-])c1 |  | Dose-dependent effect | 0.14 |  | Dose-dependent effect | 1.4 | 48.3 | 99 | 98 | <50 | 100 | 
4 | O=C(O)c1ccc(SCCCO[N+](=O)[O-])cc1 | 53 | Dose-dependent effect | 0.27 |  |  |  |  |  |  |  |  | 
5 | O=C(O)c1ccccc1OCCCO[N+](=O)[O-] |  | Dose-dependent effect | 20 |  |  |  |  |  |  |  |  | <50
6 | O=C(O)c1ccc(CC(CO[N+](=O)[O-])O[N+](=O)[O-])cc1 (stereo not drawn) |  | Dose-dependent effect | 0.33 |  |  |  |  |  |  |  |  | <50
7 | CC(=O)Oc1ccccc1C(=O)OCOC(=O)c1ccc(SCC(CO[N+](=O)[O-])O[N+](=O)[O-])cc1 (stereo not drawn) |  | Dose-dependent effect | 0.1 |  | Dose-dependent effect | 4.6 | 43 | 98 | 98 | <50 | 129 | 
8 | CC(=O)Oc1ccccc1C(=O)OCOC(=O)c1ccc(CC(CO[N+](=O)[O-])O[N+](=O)[O-])cc1 (stereo not drawn) |  | Dose-dependent effect | 0.052 |  | Dose-dependent effect | 3.4 | 34.2 | 99 | 99 | <50 | 97 | 
9 | CC(=O)Oc1ccccc1C(=O)OCOC(=O)CCCCCO[N+](=O)[O-] |  | Dose-dependent effect | 1.2 | 17 | Dose-dependent effect | < 1 | 10.1 | 99 | 99 | <50 |  | 
10 | CC(=O)Oc1ccccc1C(=O)O [ASPIRIN] |  |  |  |  | Dose-dependent effect | 63 |  | 90 | 90 |  | 54 | 
11 | O=C(O)c1cccc(CO[N+](=O)[O-])n1 |  | Dose-dependent effect | 12 |  |  |  |  |  |  |  |  | <50
12 | CC(=O)Oc1ccccc1C(=O)OCOC(=O)c1ccc(CCCO[N+](=O)[O-])cc1 |  | Dose-dependent effect | 0.075 |  | Dose-dependent effect | 1.9 | 65.2 | 98 | 100 | <50 | 41 | 
13 | CC(=O)Oc1ccccc1C(=O)OCOC(=O)c1ccc(OCC(CO[N+](=O)[O-])O[N+](=O)[O-])cc1 (stereo not drawn) |  | Dose-dependent effect | 0.041 |  | Dose-dependent effect | 5.4 | 22.4 | 99 | 99 | <50 | 140 | 
14 | CC(=O)Oc1ccccc1C(=O)OCOC(=O)c1ccc(S(=O)(=O)CCCO[N+](=O)[O-])cc1 |  | Dose-dependent effect | 0.36 |  | Dose-dependent effect | < 1 | 59.2 | 98 | 70 | <50 | 38 | 
15 | CC(=O)Oc1ccccc1C(=O)OCOC(=O)c1ccccc1OCCCO[N+](=O)[O-] |  | Dose-dependent effect | 4 |  | Dose-dependent effect | < 1 | 5 | 99 | 98 | <50 | 163 | 
16 | CC(=O)Oc1ccccc1C(=O)OCOC(=O)CCCCCCO[N+](=O)[O-] |  | Dose-dependent effect | 1.6 | 29 | Dose-dependent effect | < 1 | 17.6 | 99 | 100 | <50 |  | 
17 | O=C(O)CCCCCO[N+](=O)[O-] |  | Dose-dependent effect | 8.3 |  |  |  |  |  |  |  |  | <50
18 | CC(=O)Oc1ccccc1C(=O)OCOC(=O)c1ccc([S+]([O-])CCCO[N+](=O)[O-])cc1 (stereo not drawn) |  | Dose-dependent effect | 0.47 |  | Dose-dependent effect | < 1 | 70.7 | 98 | 90 | <50 | 72 | 
19 | O=C(O)c1ccc(OCC(CO[N+](=O)[O-])O[N+](=O)[O-])cc1 (stereo not drawn) | 67 | Dose-dependent effect | 0.28 |  |  |  |  |  |  |  |  | 
20 | CC(=O)Oc1ccccc1C(=O)OC(C)OC(=O)c1ccc(SCCCO[N+](=O)[O-])cc1 (stereo not drawn) |  | Dose-dependent effect | 0.14 | 27 | Dose-dependent effect | 4.4 | 29.4 | 98 | 99 | <50 |  | 
21 | CC(=O)Oc1ccccc1C(=O)OCOC(=O)CCCCC(CO[N+](=O)[O-])O[N+](=O)[O-] (stereo not drawn) |  | Dose-dependent effect | 0.52 | 36 | Dose-dependent effect | < 1 | 9.8 | 99 | 99 | <50 |  | 
22 | O=C(O)c1cccc(OCCCO[N+](=O)[O-])c1 |  | Dose-dependent effect | 3.8 |  |  |  |  |  |  |  |  | <50
23 | CC(=O)Oc1ccccc1C(=O)OCOC(=O)c1ccc(OCCCO[N+](=O)[O-])cc1 |  | Dose-dependent effect | 0.017 |  | Dose-dependent effect | 3.4 | 39.8 | 99 | 99 | <50 | 138 | 
24 | O=C(O)c1ccc([S+]([O-])CCCO[N+](=O)[O-])cc1 (stereo not drawn) |  | Dose-dependent effect | 6 |  |  |  |  |  |  |  |  | <50
25 | CC(=O)Oc1ccccc1C(=O)OCOC(=O)c1cccc(CO[N+](=O)[O-])n1 |  | Dose-dependent effect | 0.82 |  | Dose-dependent effect | < 1 | 58 | 84 | 60 | <50 | 20 | 
26 | O=C(O)CCCCCCO[N+](=O)[O-] |  | Dose-dependent effect | 20 |  |  |  |  |  |  |  |  | <50
27 | CC(=O)Oc1ccccc1C(=O)OCOC(=O)c1ccc(SCCCO[N+](=O)[O-])cc1 |  | Dose-dependent effect | 0.15 |  | Dose-dependent effect | 2.4 | 61.7 | 99 | 99 | <50 | 45 | 
28 | O=C(O)c1ccc(OCCCO[N+](=O)[O-])cc1 | 66 | Dose-dependent effect | 0.62 |  |  |  |  |  |  |  |  | 
29 | O=C(O)c1ccc(CCCO[N+](=O)[O-])cc1 |  | Dose-dependent effect | 0.51 |  |  |  |  |  |  |  |  | <50
30 | O=C(O)c1ccc(S(=O)(=O)CCCO[N+](=O)[O-])cc1 |  | Dose-dependent effect | 20 |  |  |  |  |  |  |  |  | <50
